Only some compounds are listed: those with a hit (about 1.1% of all), similar ones and a draw of the others.
TbHK1 inh = Trypanosoma brucei hexokinase 1 inhibitors, primary screen, biochemical, G6PDH-coupled NADH absorbance, MLSCN library. hexokinase 1 [Trypanosoma brucei]. recombinant TbHK1, G6PDH-coupled NADH A340. inhibition, % at 10 µM. 0.11% of 220,000 active. AID 1430, 2008;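 active = inhibition of 50% or more in the single-dose primary screen; inactive = inhibition below 50%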
Diaphorase act = compounds boosting diaphorase resazurin reduction – biochemical, uHTS, resorufin fluorescence, counter-screen for diaphorase-coupled primary assays, primary screen. Diaphorase/resazurin coupled assay, 16 min; active compounds read high; 1 = vehicle wells, 0 = NADH-free wells. activation factor at 20 µM. 0.005% of 190,000 active. AID 1229, 2008;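 active = diaphorase activity raised at least twofold by the compound at 20 µM; inactive = activation factor below 2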
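Material: purified diaphorase enzyme from Clostridium kluyveri; Also added: 0.114 mM NADH and 0.1 mM resazurin, final amounts; Doses: single compound dose of 20 µM, 1% DMSO final; Times: 16 min enzyme reaction, ambient temperature; Detection: resorufin fluorescence, excitation 544 nm, emission 590 nm; Measure: increased resorufin signal from activators or reducing compounds.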
PMI act satM6P = human PMI activators, high substrate, primary screen, biochemical, fluorescence intensity, near-saturating mannose 6-phosphate; Mannose-6-phosphate isomerase (Homo sapiens), P34949; coupled PMI enzyme assay, resazurin fluorescence, 20 min; active compounds read high; 1 = untreated enzyme, 0 = substrate-free blank; activation factor at 20 µM; 0.34% of 190,000 active; AID 1216, 2008;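 active = activation factor of 2 or more at 20 µM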
Target sequence (P34949 whole entry, looked up): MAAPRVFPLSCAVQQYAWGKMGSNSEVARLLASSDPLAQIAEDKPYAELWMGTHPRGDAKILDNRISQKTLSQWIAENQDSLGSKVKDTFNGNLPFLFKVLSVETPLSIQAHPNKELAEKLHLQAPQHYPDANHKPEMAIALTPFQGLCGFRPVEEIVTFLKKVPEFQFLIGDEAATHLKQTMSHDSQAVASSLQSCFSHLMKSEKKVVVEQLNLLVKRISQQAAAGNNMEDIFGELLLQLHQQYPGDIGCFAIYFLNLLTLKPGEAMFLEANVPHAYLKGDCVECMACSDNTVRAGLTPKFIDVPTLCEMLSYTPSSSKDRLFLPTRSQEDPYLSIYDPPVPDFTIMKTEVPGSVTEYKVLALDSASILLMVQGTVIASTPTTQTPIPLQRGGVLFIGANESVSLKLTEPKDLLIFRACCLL
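Test system: human PMI in coupled enzyme assay; Input: PMI at 15 ng/mL final; Medium: HEPES buffer, pH 7.4; Schedule: 20 min incubation at room temperature; Technique: resorufin fluorescence at Ex 544/Em 590 nm; Compound: 20 µM single dose; Probe or stimulus: Near-saturating mannose-6-phosphate, 1.0 mM.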
PMI activator = activators of human PMI, primary screen, biochemical, fluorescence intensity, near-Km mannose 6-phosphate; Mannose-6-phosphate isomerase (Homo sapiens), P34949; purified human PMI, coupled resazurin fluorescence, 20 min; active compounds read high; 1 = vehicle control, 0 substrate-free wells; activation factor at 20 µM; 0.005% of 190,000 active;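 active = activation factor of 2 or more at 20 µM, relative to plate controls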
G6PDH CS = L. mesenteroides G6PDH inhibitors, counter-screen for G6PDH-coupled screening assays, biochemical, Leuconostoc mesenteroides enzyme; Purified L. mesenteroides G6PDH, diaphorase/resazurin coupled fluorescence, 45 min; 0.12% of 200,000 active; inhibition, % at 5 µM; in the data active = inhibition above about 50%
Diaphorase inh = diaphorase inhibitors and chemical oxidizers, primary screen, counter-screen for diaphorase-coupled primary assays, biochemical, uHTS, resorufin fluorescence | diaphorase resazurin-to-resorufin fluorescence, NADH, 16 min; bacterial (C. kluyveri) enzyme, not human | inhibition, % at 20 µM | 0.69% of 190,000 active | AID 1217, 2008;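 active = primary screen inhibition at 20 µM above a set limit, cut at about 50% in these data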;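 also: plate controls were DMSO with full reaction for no effect and wells lacking NADH for full effect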
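material = Clostridium kluyveri diaphorase enzyme | amount = 0.14 U/mL diaphorase, enzyme working solution | schedule = incubation 16 min, room temperature | detection = fluorescence of resorufin formed from resazurin, Ex 544/Em 590 nm | benchmarks = positive control minus NADH, DMSO neutral control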
Numbers without * were called inactive; · = no result given.

SMILES | TbHK1 inh | Diaphorase act | PMI act satM6P | PMI activator | G6PDH CS | Diaphorase inh
CC(C)[C@H](NS(=O)(=O)c1cccc(Cl)c1)C(=O)OCC(=O)N1CCN(c2ccccc2)CC1 | -4 | 0.9 | 2* | 1.4 | -14 | 8
Cc1cc(=O)c2c(O)c(O)ccc2o1 | -21 | 0.3 | 0.4 | 0.2 | 50 | 72*
CSCCC(N=C(NS(=O)(=O)c1ccccc1)c1ccccc1)C(=O)O (configuration not stated) | -14 | · | · | · | · | ·
O=C(NC(=S)Nc1cccc(O)c1)c1ccco1 | -12 | · | · | · | · | ·
Cc1ccc(S(=O)(=O)N2CCN(Cc3nc4sc5c(c4c(=O)[nH]3)CCCC5)CC2)cc1 | 1 | 0.9 | 1.1 | 1.1 | 3 | 6
CC1=CC(=Nc2c(C)n(C)n(-c3ccccc3)c2=O)C=C(C)C1=O | -7 | 0.3 | 0.4 | 0.2 | 2 | 70*
CC1=C(C#N)C(=O)NC(=O)/C1=C\c1ccc(-c2ccc(C)cc2[N+](=O)[O-])o1 | -5 | 0.4 | 0.5 | 0.9 | 14 | 57*
CC(/C=N/n1c(-c2cc(C)[nH]n2)n[nH]c1=S)=C\c1ccccc1 | -6 | 0.5 | 0.9 | 0.8 | 4 | 51*
CCN(CC)c1ccc(NC(=S)Nc2ccc(F)cc2)cc1 | -4 | 0.5 | 0.3 | 0.5 | 3 | 47
Cc1cc(/C=C\c2nc(O)c([N+](=O)[O-])c(=O)[nH]2)c(C)n1-c1ccccc1 | 10 | 0.7 | 1 | 1.1 | -4 | 30
CC1=C(C#N)c2nc(N)c(C#N)c(C)c2/C1=C\c1ccc(-c2ccccc2C(=O)O)o1 | -2 | 0.4 | 0.9 | 1.2 | -5 | 62*
CC(C)c1ccc(NC(=O)N2CCCC2C(=O)Nc2ccc(-n3cnnn3)cc2)cc1 (configuration not stated) | -3 | 0.9 | 1 | 1 | 15 | 13
O=C(/C=C/c1ccccc1)/C=C/c1ccccc1 | 13 | 0.8 | 0.9 | 1 | 11 | 18
COC1=C(N)C(=O)c2nc(-c3nc(C(=O)O)c(C)c(-c4ccc(OC)c(OC)c4O)c3N)ccc2C1=O | -6 | 0.3 | 0.4 | 0.4 | 56* | 68*
COC(=O)/C=C1\SC(N)=NC1=O | -19 | · | · | · | · | ·
COc1ccc(C(=O)NC(=S)NNC(=O)c2cnccn2)cc1OC | -13 | 0.3 | 0.9 | 0.4 | -3 | 74*
Cc1ccc2c(ccc(=S)n2C)c1 | -3 | 0.9 | 2.7* | 1.9 | 0 | 10
CCOc1ccc(C=Nc2cccc3ncccc23)cc1 | -11 | 0.5 | 0.3 | 0.4 | 12 | 51*
COc1ccc(C2=C(N)c3ccccc3C2=O)cc1 | 0 | 1 | 1 | 1 | 2 | 4
N=C1S/C(=C\c2ccc(-c3ccccc3C(=O)O)o2)C(=O)N1c1ccc2c(c1)OCO2 | 4 | 0.3 | 1.4 | 0.1 | 2 | 67*
O=C(CCS(=O)(=O)c1ccc(Br)cc1)Nc1cc(F)ccc1F | 14 | 0.8 | 0.9 | 0.9 | 2 | 23
Cc1nc2sc3c(c2c(=O)[nH]1)CCC3 | -4 | 1.1 | 1 | 1 | 4 | -7
O=c1c2oc3ccccc3c2[nH]c(=S)n1-c1ccccc1 | -12 | 0.3 | 0.8 | 0.9 | -35 | 66*
Oc1ccc(Cl)cc1C=Nc1ccccc1Br | -10 | 0.8 | 0.9 | 0.9 | 9 | 17
C/C(=N\NC(=O)OC(C)(C)C)c1ccccc1Br | 0 | 1.2 | 1.1 | 1 | 7 | -17
Cc1ccc(NC(=O)C2(S(=O)(=O)c3ccc(C)cc3)CC2)cc1 | -4 | 0.9 | 1.1 | 1 | 7 | 8

Screening results as filed in PubChem.
